Measurements: ChEMBL document CHEMBL6092204, “Synthesis of pyridyl pyrimidine hedgehog signaling pathway inhibitors and their antitumor activity in human pancreatic cancer” (Eur J Med Chem, 2024)

Key:
PANC-1 [1] = assay: Antiproliferative activity against human PANC-1 cells assessed as inhibition of cell viability incubated for 48 hrs by MTT assay; format: functional, cell-based; details: PANC-1, 48 h
Summary of the method: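 Cells in log phase were seeded at 8,000-10,000/well and allowed to adhere overnight at 37 °C, 5% CO2. Compound from DMSO stock, diluted in medium, was applied for 48 h; controls got drug-free medium, blanks held medium only. MTT (5 mg/mL stock) 4 h, formazan dissolved in DMSO, A490 read. Viability was blank-corrected against untreated cells; IC50 came from a fitted curve; three separate experiments.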

BXPC-3 [2] = assay: Inhibition of Hh signaling pathway in human BXPC-3 cells assessed as reduction in Gli1 level incubated for 48 hrs by Western blot analysis; format: cell-based; details: dose 2.5-10 µM
Summary of the method: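 Cells were treated in 6-well plates for 48 h, lysed by sonication in RIPA with PMSF, and quantified by BCA. 20-30 μg protein was run on 6-12% gradient SDS-PAGE and transferred to PVDF. Membranes were blocked 2 h at room temperature, probed with anti-Gli1 overnight at 4 °C and secondary 1.5 h at room temperature, then developed by ECL. Densitometry was normalised to β-actin; three separate experiments.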

BXPC-3 [3] = assay: Inhibition of cell migration in human BXPC-3 cells incubated for 48 hrs by crystal violet staining based transwell assay; format: functional; details: dose 2.5-10 µM
Summary of the method: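 Cells at 1.5×10^5 cells/mL in serum-free medium containing drug were added to the upper Transwell chamber (200 μL), with medium containing 10% FBS below. After 48 h, non-migrated cells were swabbed off. Inserts were fixed in 4% paraformaldehyde for 15-20 min and stained with 0.5% crystal violet. Cells were counted in four random fields at 100×; n = 3.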

PANC-1 [4] = assay: Induction of apoptosis in human PANC-1 cells assessed as late apoptotic cells at 5 uM incubated for 48 hrs by Annexin V-FITC/PI staining based flow cytometry (reference value: 2.74 %); format: functional
PANC-1 [5] = assay: Induction of apoptosis in human PANC-1 cells assessed as viable cells at 8 uM incubated for 48 hrs by Annexin V-FITC/PI staining based flow cytometry (reference value: 93.2 %); format: functional; details: read-out: Activity
PANC-1 [6] = assay: Induction of apoptosis in human PANC-1 cells assessed as early apoptotic cells at 8 uM incubated for 48 hrs by Annexin V-FITC/PI staining based flow cytometry (reference value: 1.88 %); format: functional
PANC-1 [7] = assay: Induction of apoptosis in human PANC-1 cells assessed as late apoptotic cells at 8 uM incubated for 48 hrs by Annexin V-FITC/PI staining based flow cytometry (reference value: 2.74 %); format: functional
PANC-1 [8] = assay: Induction of apoptosis in human PANC-1 cells assessed as necrotic cells at 8 uM incubated for 48 hrs by Annexin V-FITC/PI staining based flow cytometry (reference value: 2.24 %); format: functional
PANC-1 [9] = assay: Induction of apoptosis in human PANC-1 cells assessed as viable cells at 10 uM incubated for 48 hrs by Annexin V-FITC/PI staining based flow cytometry (reference value: 93.2 %); format: functional; details: read-out: Activity
PANC-1 [10] = assay: Induction of apoptosis in human PANC-1 cells assessed as early apoptotic cells at 10 uM incubated for 48 hrs by Annexin V-FITC/PI staining based flow cytometry (reference value: 1.88 %); format: functional
BXPC-3 [11] = assay: Induction of apoptosis in human BXPC-3 cells assessed as viable cells at 2.5 uM incubated for 48 hrs by Annexin V-FITC/PI staining based flow cytometry (reference value: 91.5 %); format: functional; details: read-out: Activity
BXPC-3 [12] = assay: Induction of apoptosis in human BXPC-3 cells assessed as late apoptotic cells at 2.5 uM incubated for 48 hrs by Annexin V-FITC/PI staining based flow cytometry (reference value: 6.72 %); format: functional
BXPC-3 [13] = assay: Induction of apoptosis in human BXPC-3 cells assessed as necrotic cells at 2.5 uM incubated for 48 hrs by Annexin V-FITC/PI staining based flow cytometry (reference value: 0.71 %); format: functional
BXPC-3 [14] = assay: Induction of apoptosis in human BXPC-3 cells assessed as late apoptotic cells at 5 uM incubated for 48 hrs by Annexin V-FITC/PI staining based flow cytometry (reference value: 6.72 %); format: functional
BXPC-3 [15] = assay: Induction of apoptosis in human BXPC-3 cells assessed as viable cells at 8 uM incubated for 48 hrs by Annexin V-FITC/PI staining based flow cytometry (reference value: 91.5 %); format: functional; details: read-out: Activity
BXPC-3 [16] = assay: Induction of apoptosis in human BXPC-3 cells assessed as late apoptotic cells at 10 uM incubated for 48 hrs by Annexin V-FITC/PI staining based flow cytometry (reference value: 6.72 %); format: functional
PANC-1 [17] = assay: Induction of cell cycle arrest in human PANC-1 cells assessed as accumulation at S phase at 5 uM incubated for 48 hrs by PI/RNase staining based flow cytometry (reference value: 7.58 %); format: functional
BXPC-3 [18] = assay: Induction of cell cycle arrest in human BXPC-3 cells assessed as accumulation at G1 phase at 5 uM incubated for 48 hrs by PI/RNase staining based flow cytometry (reference value: 84.2 %); format: functional
BxPC-3 [19] = assay: Antitumor activity aginst human BxPC-3 cells xenografted in BALB/c nude mouse assessed as decrease in tumor volume at 15 mg/kg, ip qd for 21 days relative to control; parameters: scale not given: the % may be the effect or the level left; details: time 21 day
[20] = Toxicity in BALB/c nude mouse xenografted with human BxPC-3 cells assessed as necrosis in spleen at 5 to 15 mg/kg, ip qd for 21 days by H and E staining based analysis; details: in vivo, 504 h
[21] = Toxicity in BALB/c nude mouse xenografted with human BxPC-3 cells assessed as cellular edema in heart at 5 to 15 mg/kg, ip qd for 21 days by H and E staining based analysis; details: in vivo, 504 h
[22] = Toxicity in BALB/c nude mouse xenografted with human BxPC-3 cells assessed as tissue fibrosis in lung at 5 to 15 mg/kg, ip qd for 21 days by H and E staining based analysis; details: in vivo, 504 h
[23] = Toxicity in BALB/c nude mouse xenografted with human BxPC-3 cells assessed as cellular edema in spleen at 5 to 15 mg/kg, ip qd for 21 days by H and E staining based analysis; details: in vivo, 504 h
[24] = Toxicity in BALB/c nude mouse xenografted with human BxPC-3 cells assessed as tissue fibrosis in spleen at 5 to 15 mg/kg, ip qd for 21 days by H and E staining based analysis; details: in vivo, 504 h
[25] = Toxicity in BALB/c nude mouse xenografted with human BxPC-3 cells assessed as cellular edema in kidneys at 5 to 15 mg/kg, ip qd for 21 days by H and E staining based analysis; details: in vivo, 504 h
[26] = Toxicity in BALB/c nude mouse xenografted with human BxPC-3 cells assessed as inflammatory infiltration in kidneys at 5 to 15 mg/kg, ip qd for 21 days by H and E staining based analysis; details: in vivo, 504 h

SMILES: CN(C)Cc1ccc(NC(=O)c2ccc(Nc3nccc(-c4cccnc4)n3)cc2)cc1
- IC50 (PANC-1 [1]): 4.2 µM
- inhibition (BXPC-3 [2]): Dose-dependent-effect
- inhibition (BXPC-3 [3]): Dose-dependent-effect
- Activity (PANC-1 [4]): 7.03%
- viability at 8 µM (PANC-1 [5]): 85.9%
- Activity (PANC-1 [6]): 2.97%
- Activity (PANC-1 [7]): 8.97%
- Activity (PANC-1 [8]): 2.16%
- viability at 10 µM (PANC-1 [9]): 71%
- Activity (PANC-1 [10]): 4.09%
- viability at 2.5 µM (BXPC-3 [11]): 88.5%
- Activity (BXPC-3 [12]): 8.06%
- Activity (BXPC-3 [13]): 1.37%
- Activity (BXPC-3 [14]): 10.8%
- viability at 8 µM (BXPC-3 [15]): 82.5%
- Activity (BXPC-3 [16]): 24%
- Activity (PANC-1 [17]): 8.18%
- Activity (BXPC-3 [18]): 83.9%
- Activity (BxPC-3 [19]): 82%
- Activity [20]: Non-toxic
- Activity [21]: Non-toxic
- Activity [22]: Non-toxic
- Activity [23]: Non-toxic
- Activity [24]: Non-toxic
- Activity [25]: Non-toxic
- Activity [26]: Non-toxic
